Here are results for 14 compounds from ChEMBL document CHEMBL2203243, “Synthesis and biological evaluation of novel benzimidazole derivatives and their binding behavior with bovine serum albumin” (Eur J Med Chem, 2012).

Molecules are shown by their SMILES. In brackets after ≈: the same amount, converted by molar mass.

Series [1] is described as follows: Lipophilicity, log P of the compound by UV-Vis spectrophotometric method based saturation shake flask assay. The format is physicochemical. The settings on record: octanol/water. The procedure, abridged:
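Log P measured by the traditional saturation shake-flask partition, with compound quantified by UV-vis spectrophotometry.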

Series [2] relates to Candida. The series can be described thus: Antimicrobial activity against Candida mycoderma by microbroth dilution method. The format is functional. In outline: (§1)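 Two-fold serial broth microdilution in 96-well microtest plates, run against four Gram-positive strains, five Gram-negative strains and two fungi.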
The nature of series [3]: Antimicrobial activity against Eberthella typhosa by microbroth dilution method. The format is functional. The procedure, abridged: as §1
In series [4] the test system is Candida albicans. The series can be described thus: Antimicrobial activity against Candida albicans by microbroth dilution method. The format is functional. In outline: as §1
On the technique in general: Dilution methods test growth across graded concentrations, often in twofold steps.

The test system of series [5] is Bacillus. The series can be described thus: Antimicrobial activity against Bacillus proteus by microbroth dilution method. The format is functional. The procedure, abridged: as §1
Series [6] has as its system Pseudomonas aeruginosa. Put plainly: Antimicrobial activity against Pseudomonas aeruginosa by microbroth dilution method. The format is functional. In outline:
as §1

Series [7] has as its system Shigella dysenteriae. Put plainly: Antimicrobial activity against Shigella dysenteriae by microbroth dilution method. The format is functional.
The subject of series [8] is Escherichia coli. Put plainly: Antimicrobial activity against Escherichia coli DH52 by microbroth dilution method. The format is functional. In outline: as §1
The subject of series [9] is Micrococcus luteus. The series can be described thus: Antimicrobial activity against Micrococcus luteus ATCC 4698 by microbroth dilution method. The format is functional. The procedure, abridged: as §1
Series [10] concerns Bacillus subtilis. Put plainly: Antimicrobial activity against Bacillus subtilis by microbroth dilution method. The format is functional. In outline:
as §1

The subject of series [11] is Staphylococcus aureus. Put plainly: Antimicrobial activity against Staphylococcus aureus ATCC 25923 by microbroth dilution method. The format is functional. In outline:
as §1

The subject of series [12] is Staphylococcus aureus. Put plainly: Antimicrobial activity against methicillin-resistant Staphylococcus aureus N315 by microbroth dilution method. The format is functional.

As for `Cc1c(C(=O)NNCc2nc3ccccc3n2Cc2ccc(Cl)c(Cl)c2)sc(C(=O)NNCc2nc3ccccc3n2Cc2ccc(Cl)c(Cl)c2)c1C`, in series [1] (read-out: logP), the logP came to 7.16. Further, the MIC in [2], in [3], in series [4], in series [5], in [6] and in [7] was > 512 µg/mL throughout. In addition, the MIC is 512 µg/mL (≈ 635 µM) in series [8]; > 512 µg/mL in series [9]; 512 µg/mL (≈ 635 µM) in series [10]; 32 µg/mL (≈ 39.7 µM) in series [11]; > 512 µg/mL in series [12].
`CCCCCCCCn1c(CNNC(=O)c2sc(C(=O)NNCc3nc4ccccc4n3CCCCCCCC)c(C)c2C)nc2ccccc21`: in [1] (read-out: logP), the logP came out at 8.19. Further, the MIC in series [2] is 4 µg/mL (≈ 5.61 µM); in series [3], 64 µg/mL (≈ 89.8 µM); in series [4] it was 16 µg/mL (≈ 22.4 µM); in series [5], > 512 µg/mL; in [6], 16 µg/mL (≈ 22.4 µM); in [7] it was 16 µg/mL (≈ 22.4 µM). Further, the MIC in [8] was 32 µg/mL (≈ 44.9 µM); in [9], 16 µg/mL (≈ 22.4 µM); in series [10] it was 32 µg/mL (≈ 44.9 µM); in series [11], 32 µg/mL (≈ 44.9 µM); in [12], 8 µg/mL (≈ 11.2 µM).
As for `CCCCCCCCCCCCn1c(CNNC(=O)c2sc(C(=O)NNCc3nc4ccccc4n3CCCCCCCCCCCC)c(C)c2C)nc2ccccc21`, the logP entry in series [1] is “ND(Insoluble)”. The MIC in series [2] was 64 µg/mL (≈ 77.6 µM); in series [3] it was 256 µg/mL (≈ 310 µM); in [4], 256 µg/mL (≈ 310 µM); in series [5] it was > 512 µg/mL; in series [6], 128 µg/mL (≈ 155 µM); in series [7], 16 µg/mL (≈ 19.4 µM). Besides, the MIC in series [8] is 128 µg/mL (≈ 155 µM); in series [9], > 512 µg/mL; in series [10] it was 512 µg/mL (≈ 620 µM); in series [11] it was 128 µg/mL (≈ 155 µM); in series [12] it was 8 µg/mL (≈ 9.69 µM).
Turning to `Cc1c(C(=O)NNCc2nc3ccccc3n2Cc2cccc(Cl)c2)sc(C(=O)NNCc2nc3ccccc3n2Cc2cccc(Cl)c2)c1C`, the logP in [1] (read-out: logP) came to 6.34. The MIC came out at 64 µg/mL (≈ 86.8 µM) in series [2]; 256 µg/mL (≈ 347 µM) in series [3]; 128 µg/mL (≈ 174 µM) in [4]; 128 µg/mL (≈ 174 µM) in series [5]; 128 µg/mL (≈ 174 µM) in series [6]; 128 µg/mL (≈ 174 µM) in series [7]. The MIC stood at 32 µg/mL (≈ 43.4 µM) in [8]; 32 µg/mL (≈ 43.4 µM) in series [9]; 128 µg/mL (≈ 174 µM) in [10]; 128 µg/mL (≈ 174 µM) in series [11]; 16 µg/mL (≈ 21.7 µM) in series [12].
In the case of `Cc1c(C(=O)NN)sc(C(=O)NNCc2nc3ccccc3[nH]2)c1C`, in [1] (read-out: logP), the logP was determined as 0.84. The MIC stood at 128 µg/mL (≈ 357 µM) in series [2]; 64 µg/mL (≈ 179 µM) in [3]; 256 µg/mL (≈ 714 µM) in series [4]; 128 µg/mL (≈ 357 µM) in series [5]; 256 µg/mL (≈ 714 µM) in series [6]; 512 µg/mL (≈ 1430 µM) in series [7]. Moreover, the MIC came out at 512 µg/mL (≈ 1430 µM) in series [8]; 128 µg/mL (≈ 357 µM) in series [9]; 64 µg/mL (≈ 179 µM) in [10]; 256 µg/mL (≈ 714 µM) in [11]; 256 µg/mL (≈ 714 µM) in series [12].
In the case of `ClCc1nc2ccccc2[nH]1`, the lipophilicity (logP) in series [1] (read-out: logP) came out at 1.44. Besides, the MIC in series [2] was > 512 µg/mL; in [3], 512 µg/mL (≈ 3070 µM); in series [4], 512 µg/mL (≈ 3070 µM); in series [5], > 512 µg/mL; in [6], > 512 µg/mL; in series [7], 512 µg/mL (≈ 3070 µM). Further, the MIC in series [8] is 256 µg/mL (≈ 1540 µM); in series [9], 512 µg/mL (≈ 3070 µM); in [10], > 512 µg/mL; in series [11], > 512 µg/mL; in series [12] it was > 512 µg/mL.
On to `CCn1cc(C(=O)O)c(=O)c2cc(F)c(N3CCNCC3)cc21` [NORFLOXACIN], for which the MIC in series [3] is 4 µg/mL (≈ 12.5 µM); in series [5] it was 8 µg/mL (≈ 25.1 µM); in [6], 16 µg/mL (≈ 50.1 µM); in series [7], 4 µg/mL (≈ 12.5 µM); in [8], 16 µg/mL (≈ 50.1 µM); in [9], 2 µg/mL (≈ 6.26 µM). For the same compound, the MIC in series [10] came out at 1 µg/mL (≈ 3.13 µM); in series [11], 0.5 µg/mL (≈ 1.57 µM); in [12] it was 8 µg/mL (≈ 25.1 µM).
`CCCCCCCCCCn1c(CNNC(=O)c2sc(C(=O)NNCc3nc4ccccc4n3CCCCCCCCCC)c(C)c2C)nc2ccccc21.Cl`: the minimal inhibitory concentration (MIC) in series [2] was found to be 4 µg/mL; in series [3], 4 µg/mL; in series [4], 8 µg/mL; in series [5] it was 2 µg/mL; in series [6], 16 µg/mL; in [7], 8 µg/mL. The MIC in [8] was determined as 4 µg/mL; in [9], 8 µg/mL; in [10] it was 2 µg/mL; in series [11], 2 µg/mL; in series [12], 2 µg/mL.
Consider `Cc1c(C(=O)NNCc2nc3ccccc3[nH]2)sc(C(=O)NNCc2nc3ccccc3[nH]2)c1C`, for which the logP in [1] (read-out: logP) worked out at 1.25. Also, the MIC in [2] is 256 µg/mL (≈ 524 µM); in series [3], 512 µg/mL (≈ 1050 µM); in series [4], > 512 µg/mL; in [5] it was 256 µg/mL (≈ 524 µM); in series [6], > 512 µg/mL; in series [7] it was 512 µg/mL (≈ 1050 µM). Also, the MIC in [8] was 512 µg/mL (≈ 1050 µM); in series [9] it was 256 µg/mL (≈ 524 µM); in [10] it was 128 µg/mL (≈ 262 µM); in series [11], > 512 µg/mL; in series [12], > 512 µg/mL.
As to `Cc1c(C(=O)NNCc2nc3ccccc3n2Cc2ccc(F)cc2)sc(C(=O)NNCc2nc3ccccc3n2Cc2ccc(F)cc2)c1C`, in [1] (read-out: logP), the logP turned out to be 5.25. Also, the MIC amounted to 32 µg/mL (≈ 45.4 µM) in series [2]; 128 µg/mL (≈ 182 µM) in series [3]; 64 µg/mL (≈ 90.8 µM) in series [4]; 128 µg/mL (≈ 182 µM) in series [5]; 128 µg/mL (≈ 182 µM) in series [6]; 128 µg/mL (≈ 182 µM) in [7]. In addition, the MIC in series [8] came out at 32 µg/mL (≈ 45.4 µM); in [9], 128 µg/mL (≈ 182 µM); in series [10] it was 32 µg/mL (≈ 45.4 µM); in series [11], 128 µg/mL (≈ 182 µM); in [12], 128 µg/mL (≈ 182 µM).
As to `OC(Cn1cncn1)(Cn1cncn1)c1ccc(F)cc1F` [FLUCONAZOLE], the MIC in series [2] worked out at 4 µg/mL (≈ 13.1 µM); in [4], 1 µg/mL (≈ 3.27 µM).
Turning to `O=C(N[C@H](CO)[C@H](O)c1ccc([N+](=O)[O-])cc1)C(Cl)Cl` [CHLORAMPHENICOL], the MIC in series [3] was 32 µg/mL (≈ 99 µM); in [5] it was 32 µg/mL (≈ 99 µM); in [6], 32 µg/mL (≈ 99 µM); in series [7] it was 32 µg/mL (≈ 99 µM); in series [8], 32 µg/mL (≈ 99 µM); in series [9], 8 µg/mL (≈ 24.8 µM). Moreover, the MIC came to 32 µg/mL (≈ 99 µM) in series [10], 16 µg/mL (≈ 49.5 µM) in series [11] and 16 µg/mL (≈ 49.5 µM) in series [12].
Turning to `CCCn1c(CNNC(=O)c2sc(C(=O)NNCc3nc4ccccc4n3CCC)c(C)c2C)nc2ccccc21.Cl`, the MIC was 128 µg/mL in series [2]; 4 µg/mL in [3]; 32 µg/mL in series [4]; 16 µg/mL in series [5]; 32 µg/mL in series [6]; 128 µg/mL in [7]. Besides, the MIC in [8] was 256 µg/mL; in series [9] it was 256 µg/mL; in series [10] it was 256 µg/mL; in series [11], 256 µg/mL; in series [12], 32 µg/mL.
For the compound `Cc1c(C(=O)NNCc2nc3ccccc3n2Cc2ccc(F)cc2)sc(C(=O)NNCc2nc3ccccc3n2Cc2ccc(F)cc2)c1C.Cl`, the MIC in series [2] is 8 µg/mL; in series [3], 256 µg/mL; in [4], 64 µg/mL; in [5], 128 µg/mL; in series [6], 64 µg/mL; in series [7], 8 µg/mL. Besides, the MIC was 16 µg/mL in [8]; 64 µg/mL in series [9]; 16 µg/mL in series [10]; 256 µg/mL in [11]; 32 µg/mL in series [12].

Broadly, the logP is the decadic logarithm of the partition coefficient of the neutral form, usually between octanol and water. As usually defined, the MIC is the least concentration at which growth counts as inhibited. High values mean a need for much substance, low ones inhibition by little substance.
